TRPML3 ag = human mucolipin-3 channel agonism; AID 1448; activation, % at 3 µM; HEK293 TRPML3-YFP, Fluo-8 calcium fluorescence; 100% = the carbachol control signal; 220,000 compounds, 0.29% hits;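 active means activation above its plate's cutoff, the mean activation of the plate's test wells plus 3 SD, cut at about 12% in these data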;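 further: 0% = DMSO only wells and 100% = carbachol wells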
Target sequence (Q8TDD5 whole entry, looked up): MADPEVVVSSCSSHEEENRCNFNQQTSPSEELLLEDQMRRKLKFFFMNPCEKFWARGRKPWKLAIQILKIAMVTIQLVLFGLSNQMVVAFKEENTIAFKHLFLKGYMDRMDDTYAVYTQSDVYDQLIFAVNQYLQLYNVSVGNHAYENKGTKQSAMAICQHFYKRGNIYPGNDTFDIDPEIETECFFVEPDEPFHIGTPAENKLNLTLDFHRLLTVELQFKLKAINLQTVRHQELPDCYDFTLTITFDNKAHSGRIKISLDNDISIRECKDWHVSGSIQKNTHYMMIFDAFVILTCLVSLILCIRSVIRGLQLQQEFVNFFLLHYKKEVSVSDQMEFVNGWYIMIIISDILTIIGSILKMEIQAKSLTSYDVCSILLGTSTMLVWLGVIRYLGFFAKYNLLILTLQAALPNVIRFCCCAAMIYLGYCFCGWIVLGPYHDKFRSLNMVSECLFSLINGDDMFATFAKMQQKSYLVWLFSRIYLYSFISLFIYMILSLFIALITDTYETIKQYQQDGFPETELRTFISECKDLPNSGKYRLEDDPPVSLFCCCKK
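Material: HEK293 cells stably carrying human TRPML3-YFP; compound dosing: single dose, 3 µM final nominal compound, 0.3% DMSO final; incubation: 1-h 37 °C dye load, 5-s basal, 120-s post-compound reads; technique: Fluo-8 intracellular calcium fluorescence, excitation 470-495 nm, emission 515-575 nm; read-out basis: percent activation from peak-to-basal fluorescence ratio, scaled between DMSO and carbachol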
OX1R antag-1 = OX1R (human) antagonism; OX1R-expressing cells, FRET antagonist read-out; inhibition, % at 6.6 µM; 330,000 compounds, 1.8% hits; AID 485270; in the data active means inhibition mostly above about 38%, no sharp cut-off; inactive means mostly below about 40%;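 further: 0% = agonist challenge alone and 100% = reference antagonist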
TRPN1 ag = activates the zebrafish TRPN1 channel. activation, % at 3 µM. 220,000 compounds, 0.18% hits. AID 1424. HEK293 zebrafish TRPN1-YFP, Fluo-8 calcium fluorescence; 100% = response to 87 µM carbachol;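 active means activation above its plate's cutoff, the mean activation of test wells on that plate plus 3 SD, cut at about 19% in these data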;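 further: 0% = DMSO alone and 100% = 87 µM carbachol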
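Material: zebrafish TRPN1-YFP in HEK293 cells; Doses: single test compound dose, 3 µM nominal, 0.3% DMSO; Timing: dye loading 1 h at 37 °C, then 30 min room temperature; Technique: intracellular calcium fluorescence with Fluo-8; Benchmarks: high carbachol 87 µM, low DMSO alone.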
CHO parental Ca = counter-screen for OX1R antagonists: effect in parental CHO cells | inhibition, % at 5.6 µM | parental CHO-K1, ATP-induced calcium, Fluo-8 fluorescence | 330,000 compounds, 0.63% hits;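 active means inhibition above that plate's mean sample inhibition plus 3 SD, cut at about 26% in these data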;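 further: 0% = ATP-challenged DMSO wells and 100% = DMSO wells without ATP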
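Material – parental CHO cells · Reagent – ATP stimulus · Compound – single nominal dose of 5.6 µM per compound · Detection – Fluo-8 fluorescence · Read-out basis – percent inhibition of calcium signal · Controls – ATP-challenged DMSO wells low, unchallenged DMSO wells high · Repeats – no replicates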
OX1R antag-2 = human HCRTR1 antagonism; O43613; CHO/OX1R cells, Fluo-8 calcium fluorescence, orexin A; inhibition, % at 5 µM; 330,000 compounds, 0.43% hits; AID 434989;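 active means inhibition above its plate's threshold, mean inhibition of all tested compounds on the plate plus 3 SD, cut at about 37% in these data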;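 further: 0% = orexin A challenge wells and 100% = SB-334867-A antagonist wells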
Numbers without * were called inactive; nt = not tested or not shown. Only some compounds are listed: those with a hit (about 2.5% of all), similar ones and a draw of the others.

SMILES	TRPML3 ag	OX1R antag-1	TRPN1 ag	CHO parental Ca	OX1R antag-2
Cc1nnc2n1N=CC=C(c1ccccc1)S2	0	54*	0	-9	-4
Cc1cccc(N2CCN(C(=O)Cn3sc4nc(C)cc(C)c4c3=O)CC2C)c1 (centres undefined)	2	5	3	36*	40
O=c1[nH]c(/C=C\c2ccc(O)c(Cl)c2)nc(O)c1[N+](=O)[O-]	nt	51*	nt	7	-10
O=C(CN1C(=O)c2cccc([N+](=O)[O-])c2C1=O)N1CCN(S(=O)(=O)c2ccccc2)CC1	nt	34*	nt	-19	24
CC[C@]12c3[nH]c4ccccc4c3CCN1C(=O)C(CC(=O)NCCCn1ccnc1)C[C@@H]2C(=O)N1CCN(C(=O)c2ccco2)CC1 (some centres undefined)	nt	4	nt	-14	18
Cc1nn(S(=O)(=O)c2cccs2)c(C)c1Sc1ccc([N+](=O)[O-])cc1	1	56	3	41*	21
Cc1oc(-c2ccccc2)nc1CS(=O)CC(=O)NC1CCCCCC1 (centres undefined)	nt	10	nt	-25	-15
C=CCn1c(O)c2ccc(C(=O)N=NC(=O)COc3ccccc3F)cc2c1O	nt	58*	nt	-16	-15
CS(=O)(=O)c1ccc(C(=O)OCC(=O)NC(=O)C2CCCCC2)cc1[N+](=O)[O-]	1	49*	0	17	6
OC(CNc1ccccc1)COc1ccc(OCC(O)CNc2ccccc2)cc1 (centres undefined)	2	40	1	50*	40
CCc1ccc(S(=O)(=O)NCc2csc(-c3ccccc3)n2)s1	0	26	-1	-14	-22
COc1cc2c(cc1OC)CN(C(=S)Nc1ccc(OC(F)F)cc1)CC2	2	22	5	45*	4
CN(C)c1ncnc2sc(-c3ccccc3)cc12	nt	64*	nt	-16	-23
CC(=O)c1ccc(NC(=O)c2cc(CC(C)C)on2)cc1	0	2	2	36*	-7
O=C(CSCC(=O)N1CCN(c2ccccc2)CC1)Nc1nc(-c2ccc(Cl)s2)cs1	1	30	2	15	-5
COc1cc(C(C(=O)NC2CCCC2)N(C(=O)Cc2cccs2)C2CC2)cc(OC)c1OC (centres undefined)	-1	31	-1	-8	-23
Cc1cc(C(=O)CSc2nc3ccc(Cl)cc3[nH]2)c(C)n1CC1CCCO1 (centres undefined)	0	88*	0	45*	42
Cc1ccc2nc3ccc(N4CCCC4)nn3c(=O)c2c1	1	78*	0	-2	-16
COc1ccc(C(C)NC(=S)NC2CCCC2)cc1OC (centres undefined)	1	21	0	-3	-15
Cc1sc2nc3ccc(N4CCCCC4)nn3c(=O)c2c1C	2	76*	1	-23	-14
COc1cccc(CNc2cccc3cccnc23)c1O	0	54*	0	13	-17
CCOc1ccc2oc(C(=O)NNC(=O)c3ccccc3O)c(C)c2c1	nt	4	nt	-4	-29
CC(=O)c1ccc(N2CCC(c3cc(-c4ccc(Cl)cc4)n[nH]3)CC2)c([N+](=O)[O-])c1	0	28	1	43*	15
COc1cc2c(cc1OC)CN(C(=S)Nc1ccccc1)CC2	0	10	0	-15	-12
CCN(c1ccccc1)S(=O)(=O)c1cc(C(=O)Nc2cccc(Cl)c2)ccc1F	-1	21	0	12	-2
SMILES	TRPML3 ag	OX1R antag-1	TRPN1 ag	CHO parental Ca	OX1R antag-2
CN(C)c1ccc(C(CNS(=O)(=O)c2ccc3ccccc3c2)N2CCOCC2)cc1 (centres undefined)	nt	17	nt	-14	-29
O=C(c1ccc(COc2ccccc2Br)cc1)N1CCCCCC1	0	7	-1	-5	-11
CCc1ccc([C@@H]2CC=C(C(=O)O)[C@H](c3ccc(C(C)(C)C)cc3)N2S(=O)(=O)c2ccc(C)cc2)cc1	nt	-6	nt	70*	4
COc1ccc(OC)c(/C=N/Nc2nncn2/N=C/c2cc(OC)ccc2OC)c1	0	50	1	-2	-9
CCOC(=O)C1=C(C)Nc2ccccc2N/C1=N\S(=O)(=O)c1cccc(Cl)c1	nt	16	nt	-29	-30
CC[n+]1c(C)sc2c3ccsc3ccc21	-1	-3	-2	20	24
CC(=O)Nc1ccc(NC(=O)c2nc(S(=O)(=O)Cc3ccccc3)ncc2Cl)cc1	nt	23	nt	14	15

Source: PubChem BioAssay
